Marks after values point to notes of the source that are not given here.
Legend:
Assay type in all cases: in vivo, human
[1] = test system: serum high‐density lipoprotein cholesterol (HDL‐C); assay: Serum HDL-C level, M-test
QTcF intervals = assay: ECG QTcF evaluation; conditions: S-test and M-test, 2.5-20 mg
In short: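 12-lead surface ECG in both single- and 14-day dosing tests. QT was Fridericia-corrected by experienced central-laboratory readers. ΔQTcF from baseline was calculated at each time point, and ΔΔQTcF versus placebo was estimated with 90% CI. Categorical counts: absolute QTcF >450, >480 and >500 ms; ΔQTcF >30 and >60 ms.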

[2] = test system: serum low‐density lipoprotein cholesterol (LDL‐C); assay: Serum LDL-C level, M-test; conditions: Day 8 and Day 14; P < 0.001 except 2.5 mg day^–1
[3] = test system: patients with chronic constipation; assay: Adverse events, M-test
In short: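 Patients randomized 5:1 to test compound (2.5, 5, 10, 15 or 20 mg) or placebo. Oral tablet once daily before breakfast for 14 consecutive days, inpatient Day –2 to Day 21. AE type, severity and incidence were recorded with physical exams, vital signs, 12-lead ECG and laboratory tests. Proportions of patients with AEs were tabulated, and dose-dependency was tested by Cochran–Armitage trend test.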

[4] = test system: plasma 7α‐hydroxy‐4‐cholesten‐3‐one (C4); assay: Food effect on plasma C4, S-test; conditions: up to 24 h, AUEC P < 0.001
In short: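 Crossover single dose taken 15 min before breakfast or fasting. Plasma was sampled predose and at 0.5–12 h on Days –1, 1, 7 and 8, plus daily. C4 was measured by LC–MS/MS (LLOQ 2 ng ml–1). […] Food effect was assessed by linear mixed model (dose, food, intervention, period fixed; patient random).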

[5] = Pharmacokinetics of elobixibat; conditions: for AUC(0–t), back transformed LSM ratio breakfast/no breakfast / Cmax, back transformed LSM ratio breakfast/no breakfast: linear mixed effect model; for fe144h / Ae144h: urine 0-144 h; for fe144h: arithmetic mean; for Ae144h: geometric mean (CV)
In short: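 Single oral dose, 2.5–20 mg, with or without breakfast, in crossover. Plasma was drawn predose and at 0.5–12 h on Days –1, 1, 7 and 8, plus daily. Urine was collected daily except Day 7. Analyte was measured by LC–MS/MS (LLOQ 10.0 pg ml–1). Noncompartmental analysis with linear trapezoidal AUC. Dose proportionality (no-breakfast regimen) was assessed by power model or ANOVA on log values. Food effect: mixed model, back-transformed LSM ratios.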

[6] = 2.5 mg once daily 14 days (group n=10)
[7] = 5 mg once daily 14 days (group n=10)
[8] = 10 mg once daily 14 days (group n=9)
[9] = 15 mg once daily 14 days (group n=10)
[10] = 20 mg once daily 14 days (group n=10)
[11] = single dose 2.5 mg, before breakfast
[12] = single dose 2.5 mg, no breakfast
[13] = single dose 5 mg, before breakfast
[14] = single dose 10 mg, before breakfast
[15] = single dose 10 mg, no breakfast
[16] = single dose 15 mg, before breakfast
[17] = single dose 15 mg, no breakfast
[18] = single dose 20 mg, before breakfast
[19] = single dose 20 mg, no breakfast

CCCCC1(CCCC)CN(c2ccccc2)c2cc(SC)c(OCC(=O)N[C@@H](C(=O)NCC(=O)O)c3ccccc3)cc2S(=O)(=O)C1 [elobixibat]
HDL‐C levels, trend [1]: no clear trend | QTcF prolongation (>450 ms), categorical analysis (QTcF intervals): no QTcF prolongation | LDL‐C AUEC compared to placebo (ANCOVA) [2]: significantly greater reductions | AEs associated with gastrointestinal disorders, % of patients [3, 6]: (80.0) % | AEs associated with gastrointestinal disorders, n of patients [3, 6]: 8 | Any AEs, % of patients [3, 6]: (80.0) % | Any AEs, n of patients [3, 6]: 8 | abdominal distention, % of patients [3, 6]: (30.0) % | abdominal distention, n of patients [3, 6]: 3 | abdominal pain lower, % of patients [3, 6]: (40.0) % | abdominal pain lower, n of patients [3, 6]: 4 | abdominal pain upper, n of patients [3, 6]: 0 | diarrhoea, % of patients [3, 6]: (10.0) % | diarrhoea, n of patients [3, 6]: 1 | AEs associated with gastrointestinal disorders, % of patients [3, 7]: (80.0) % | AEs associated with gastrointestinal disorders, n of patients [3, 7]: 8 | Any AEs, % of patients [3, 7]: (90.0) % | Any AEs, n of patients [3, 7]: 9 | abdominal distention, % of patients [3, 7]: (30.0) % | abdominal distention, n of patients [3, 7]: 3 | abdominal pain lower, % of patients [3, 7]: (30.0) % | abdominal pain lower, n of patients [3, 7]: 3 | abdominal pain upper, % of patients [3, 7]: (20.0) % | abdominal pain upper, n of patients [3, 7]: 2 | diarrhoea, % of patients [3, 7]: (40.0) % | diarrhoea, n of patients [3, 7]: 4 | AEs associated with gastrointestinal disorders, % of patients [3, 8]: (77.8) % | AEs associated with gastrointestinal disorders, n of patients [3, 8]: 7 | Any AEs, % of patients [3, 8]: (100.0) % | Any AEs, n of patients [3, 8]: 9 | abdominal distention, % of patients [3, 8]: (22.2) % | abdominal distention, n of patients [3, 8]: 2 | abdominal pain lower, % of patients [3, 8]: (33.3) % | abdominal pain lower, n of patients [3, 8]: 3 | abdominal pain upper, % of patients [3, 8]: (22.2) % | abdominal pain upper, n of patients [3, 8]: 2 | diarrhoea, % of patients [3, 8]: (44.4) % | diarrhoea, n of patients [3, 8]: 4 | AEs associated with gastrointestinal disorders, % of patients [3, 9]: (70.0) % | AEs associated with gastrointestinal disorders, n of patients [3, 9]: 7 | Any AEs, % of patients [3, 9]: (90.0) % | Any AEs, n of patients [3, 9]: 9 | abdominal distention, % of patients [3, 9]: (40.0) % | abdominal distention, n of patients [3, 9]: 4 | abdominal pain lower, % of patients [3, 9]: (40.0) % | abdominal pain lower, n of patients [3, 9]: 4 | abdominal pain upper, n of patients [3, 9]: 0 | diarrhoea, % of patients [3, 9]: (40.0) % | diarrhoea, n of patients [3, 9]: 4 | AEs associated with gastrointestinal disorders, % of patients [3, 10]: (90.0) % | AEs associated with gastrointestinal disorders, n of patients [3, 10]: 9 | Any AEs, % of patients [3, 10]: (90.0) % | Any AEs, n of patients [3, 10]: 9 | abdominal distention, % of patients [3, 10]: (60.0) % | abdominal distention, n of patients [3, 10]: 6 | abdominal pain lower, % of patients [3, 10]: (50.0) % | abdominal pain lower, n of patients [3, 10]: 5 | abdominal pain upper, % of patients [3, 10]: (20.0) % | abdominal pain upper, n of patients [3, 10]: 2 | diarrhoea, % of patients [3, 10]: (80.0) % | diarrhoea, n of patients [3, 10]: 8 | safety and tolerability ([3]; once‐daily administration, female and male patients): safe and tolerated up to 20 mg | C4 Emax and AUEC, breakfast regimen compared with no‐breakfast regimen [4]: significantly greater elevations | plasma elobixibat concentration, range ([5]; 2.5-20 mg): picomolar range | quantity of drug excreted in the urine ([5]; all dosing levels, both regimens): less than 0.01% | slope of the regression line (power model) for Ae144h ([5]; no‐breakfast regimen, 2.5-20 mg, dose proportionality): 0.9321 | fraction of dose excreted in urine (fe) up to 144 h ([5]; no‐breakfast regimen, all dosing groups (2.5-20 mg)): < 0.01% | t1/2 versus dose ([5]; no‐breakfast regimen, P < 0.001, said to be apparent (LLOQ)): prolonged dose‐dependently | AUC(0–t), back transformed LSM ratio breakfast/no breakfast ([5]; single dose 2.5 mg): 0.1368 | Cmax, back transformed LSM ratio breakfast/no breakfast ([5]; single dose 2.5 mg): 0.2448 | AUC(0–t), back transformed LSM ratio breakfast/no breakfast ([5]; single dose 5 mg): 0.2318 | Cmax, back transformed LSM ratio breakfast/no breakfast ([5]; single dose 5 mg): 0.2922 | AUC(0–t), back transformed LSM ratio breakfast/no breakfast ([5]; single dose 10 mg): 0.1989 | Cmax, back transformed LSM ratio breakfast/no breakfast ([5]; single dose 10 mg): 0.2531 | AUC(0–t), back transformed LSM ratio breakfast/no breakfast ([5]; single dose 15 mg): 0.1884 | Cmax, back transformed LSM ratio breakfast/no breakfast ([5]; single dose 15 mg): 0.2085 | AUC(0–t), back transformed LSM ratio breakfast/no breakfast ([5]; single dose 20 mg): 0.2275 | Cmax, back transformed LSM ratio breakfast/no breakfast ([5]; single dose 20 mg): 0.2240 | fe144h [5, 11]: 0.0008 ^a % | Ae144h [5, 11]: 24.30 (72.9) ^a ng | fe144h [5, 12]: 0.0098% | Ae144h [5, 12]: 213.28 (59.5) ng | fe144h [5, 13]: 0.0021% | Ae144h [5, 13]: 107.50 (63.4) ng | fe144h ([5]; single dose 5 mg, no breakfast): 0.0077% | Ae144h ([5]; single dose 5 mg, no breakfast): 306.59 (38.8) ng | fe144h [5, 14]: 0.0016% | Ae144h [5, 14]: 139.38 (49.9) ng | fe144h [5, 15]: 0.0070% | Ae144h [5, 15]: 598.14 (67.8) ng | fe144h [5, 16]: 0.0013 ^a % | Ae144h [5, 16]: 188.43 (37.2) ^a ng | fe144h [5, 17]: 0.0070 ^a % | Ae144h [5, 17]: 873.09 (68.4) ^a ng | fe144h [5, 18]: 0.0021 ^a % | Ae144h [5, 18]: 384.85 (55.6) ^a ng | fe144h [5, 19]: 0.0088% | Ae144h [5, 19]: 1623.23 (41.5) ng

From article PMC6138487 (British Journal of Clinical Pharmacology, 2018)
